In ChEMBL document CHEMBL2346503, “Synthesis and evaluation of novel (18)F-labeled spirocyclic piperidine derivatives as σ1 receptor ligands for positron emission tomography imaging” (J Med Chem, 2013):

Key:
Format in all cases: ADME, organism-based
[1] = system: Nucleic Acid; assay: Ratio of drug uptake in Sprague-Dawley rat hippocampus to cerebellum at 12.2 MBq, iv after 60 mins by autoradiography; settings: in vivo, 1 h
[2] = system: Brain; assay: Biodistribution in ICR mouse brain assessed as reduction in radiotracer uptake at 370 kBq, iv after 60 minutes by gamma-counting analysis in presence of SA4503 relative to control; set-up: scale not given: the % may be the effect or the level left; settings: in vivo, 1 h
Outline: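 Male ICR mice got saline or SA4503 (0.1 mL; 2, 5, 10 or 2.2 μmol/kg) via tail vein 5 min before 370 kBq tracer (0.1 mL) iv. They were decapitated at 60 min and tissues γ-counted. Percent change was taken against saline controls, with two-tailed Student's t test, p ≤ 0.05.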

[3] = Drug uptake in Sprague-Dawley rat white matter at 12.2 MBq, iv after 60 mins by autoradiography; settings: in vivo, 1 h
Outline: (§1)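 [¹⁸F]-labelled tracer (0.2 mL, 12.2 MBq) given intravenously to conscious Sprague-Dawley rats (n = 3). Each rat was killed by cervical dislocation 60 min after injection. The brain was removed and frozen in liquid nitrogen, and 20 μm coronal sections were cut on a cryostat for ex vivo autoradiography of regional radioactivity.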

[4] = system: Cortex; assay: Biodistribution in Sprague-Dawley rat cortex at 23 MBq, iv after 60 mins by microPET imaging/CT study in presence of haloperidol; settings: in vivo, 1 h
Outline: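 Sprague-Dawley rats under isoflurane (1.5–2.5%) in oxygen received 23 MBq radiotracer (0.2 mL saline) via tail vein. Blocking animals were pre-injected with haloperidol (0.2 mL, 1 mg/kg) 5 min before the tracer. MicroPET emission was acquired for 30 min starting 60 min post-injection, followed by a 5 min CT scan; images were summed over 60–90 min.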

[5] = Drug uptake in Sprague-Dawley rat vermian lobule at 12.2 MBq, iv after 60 mins by autoradiography; settings: in vivo, 1 h; outline: as §1
[6] = system: Brain; assay: Biodistribution in ICR mouse brain assessed as reduction in radiotracer uptake at 370 kBq, iv after 60 minutes by gamma-counting analysis in presence of haloperidol; settings: in vivo, 1 h
Outline: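 Male ICR mice got saline or a blocker (haloperidol, (S)-(−)-raclopride, fluvoxamine or tamoxifen; 0.1 mL, 2.2 μmol/kg) via tail vein 5 min before 370 kBq tracer iv. Brain was γ-counted at 60 min and compared with saline controls by two-tailed Student's t test, p ≤ 0.05.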

[7] = system: Brain; assay: Metabolic stability in ICR mouse brain at 18.5 MBq, iv after 30 mins by HPLC analysis; settings: in vivo, 0.5 h
Outline: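 Male ICR mice given radiotracer iv (18.5 MBq, 0.2 mL), killed at 30 min. Brain and liver were homogenized in ice-cold PBS (0.01 M, pH 7.4) and extracted with ice-cold MeCN. Supernatants were filtered, concentrated and analysed by radio-HPLC on a C18 column, acetonitrile/water with 0.1% TFA (45:55), 1 mL/min.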

[8] = Drug uptake in Sprague-Dawley rat paramedian lobule at 12.2 MBq, iv after 60 mins by autoradiography; settings: in vivo, 1 h; outline: as §1
[9] = system: Cortex; assay: Drug uptake in Sprague-Dawley rat visual cortex at 12.2 MBq, iv after 60 mins by autoradiography; settings: in vivo, 1 h; outline: as §1

Ratio [1]: 1.22
Activity [2]: 46%
Drug uptake [3]: Active
Drug uptake [4]: Active
Drug uptake [5]: Active
Drug uptake [6]: Active
Stability [7]: Stable
Drug uptake [8]: Active
Drug uptake [9]: Active
SMILES: [18F]CCOc1ccc(CN2CCC3(CC2)OCc2ccccc23)cc1
